# Test results reported in ChEMBL document CHEMBL4513216, “Probing the Open Global Health Chemical Diversity Library for Multistage-Active Starting Points for Next-Generation Antimalarials” (ACS Infect Dis, 2020).
# Test: Toxicity liver stage against HepG2, at 10uM
# Format: cell-based
# Parameters: test concentration 10 uM, cell line HepG2-A16-CD81EGFP
# Conditions: human, HepG2-A16-CD81EGFP cells; read-out: INHIBITION
# Procedure, shortened: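 Uninfected HepG2-A16-CD81EGFP cells, 3 × 10^3 per well, 1536-well, plated on prespotted compound at 10 μM final, parasite-free screening media added to match infected plates; puromycin 10 μM positive, DMSO 0.5% negative; run in parallel with 48 h PbLuc assay at 37 °C, 5% CO2; viability by CellTiter-Glo luminescence, normalized to controls.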
row,SMILES,cytotoxicity at 10 µM
1,O=C(NC[C@H]1C[C@@H]2CCN1C[C@@H]2CN1CCCC1)c1ccco1,-3.84%
2,Clc1ccc(-c2nnc([C@H]3CCN(C4CCCCC4)C3)o2)cc1,-120%
3,CC1(C)[C@H](Cc2cc(CN3CCOCC3)on2)C[C@@H]1NC(=O)C1CCC1,-6.67%
4,CC(C)(C)NC(=O)C[C@@H]1CCNC[C@@H]1Cc1cc(C(C)(C)C)on1,4.37%
5,O=C(Nc1ccc(Br)cc1F)c1ccc(N2CCCCC2)nn1,1.16%
6,O=C(NCC1(O)CCOc2ccccc21)Nc1ccc2c(c1)OCO2 (configuration not stated),-5.12%
7,O=C([C@H]1COC[C@H]2CN(C3CCOCC3)C[C@H]21)N1CCCCO1,5.22%
8,CC(=O)Nc1sc2c(c1C(=O)O)CCc1ccccc1-2,0.513%
9,CC(C(=O)Nc1ccccn1)n1ccc(C(F)(F)F)n1 (configuration not stated),2.74%
10,CCn1nc(C)c2nnn(CC(=O)Nc3ccc(C)c(C)c3)c(=O)c21,5.75%
11,CCc1c(O)nc2nc(N3CCOCC3)nn2c1C,10.8%
12,CCn1c(Nc2ccccc2OC)nc2c(C)nn(C)c2c1=O,15.8%
13,CO[C@@H]1CCC[C@@H](NC(=O)C(C)(C)c2cccc(F)c2)[C@H]1O,-1.09%
14,CN(CCc1ccccc1)Cc1cnc(C2(C)CCCCO2)nc1 (configuration not stated),1.99%
15,CNc1ncccc1CN1CCC1c1cc(N)nc(C)n1 (configuration not stated),15.9%
16,CCNC(=O)C1(Cc2cc(-c3ccccc3)no2)CCCN(C)C1 (configuration not stated),5.31%
17,CC(C)c1cn(CC(=O)NC2CC(=O)N(CCc3ccccc3)C2)nn1 (configuration not stated),-15.1%
18,CNC(=O)c1ccc(-c2ccc(CNC(=O)COC)cc2)nc1C,-5.52%
19,Cc1ccnc(C2CCN(c3ccnc(C)n3)C2)n1 (configuration not stated),-0.485%
20,Cn1ccnc1CN1CCCC(CCCc2ccccn2)(C(N)=O)C1 (configuration not stated),2.83%
21,Cc1nccc(N2CCCC2CCNS(C)(=O)=O)n1 (configuration not stated),0.146%

row,SMILES,cytotoxicity at 10 µM
1,Cc1nc(C2CCCN2C(=O)Cc2cccc(F)c2)nc(O)c1C (configuration not stated),-26.9%
2,CCc1ncc(CN2CCN(CCOC)CC2)cn1,-21.7%
3,Cc1ccccc1S(=O)(=O)N1CCC(c2[nH]ncc2C)C1 (configuration not stated),-21.1%
4,Cc1cc(-c2cnc(N3CCC(O)CC3)nc2-c2cccnc2C)on1,-25.2%
5,Cc1cc2c(=O)n3c(nc2s1)CCN(C(=O)c1ccnn1C(C)C)CC3,-6.46%
6,COCCN(C(=O)c1cnccn1)c1nc2c(s1)CCc1c-2cnn1C,-24.3%
7,Cc1cc(C)c(CNC(=O)N2CCCN(C(=O)C(C)C)CC2)c(C)c1,12.3%
8,CC(OCC1CC1)C(=O)NCc1cccc(CN2CCCC2=O)c1 (configuration not stated),3.05%
9,O=C(C1CCOc2ccccc21)N1CCOc2cccc(F)c21 (configuration not stated),4.52%
10,O=C(CNC1(CCO)CCOCC1)Nc1ccc(F)cc1F,-41.6%
11,Cc1ccn(CC(=O)NCCCOc2ccccc2F)c(=O)c1,-5.79%
12,O=C(CCc1nc(-c2cccnc2)no1)NCC1CCN(C2CC2)C1 (configuration not stated),0.113%
13,CCn1ccnc1CN1CCN(c2ncnc3ccsc23)CC1C (configuration not stated),3.04%
14,Cc1c(C(=O)OCC2CC(=O)N(c3ccccc3)C2)cnn1C(C)C (configuration not stated),-3.52%
15,N#Cc1ccnc(N2CCN(CC(O)c3ccc(F)cc3)CC2)c1 (configuration not stated),2.99%
16,Cc1csc(N2CCN(C(=O)c3cc(Cl)c[nH]3)CC2)n1,-2.82%
17,Cc1cc(F)ccc1CCNC(=O)NCC(C)N1CCOCC1 (configuration not stated),-1.35%
18,O=C(NCc1ccccn1)NCC(O)c1ccccc1C(F)(F)F (configuration not stated),-0.36%
19,CCCN(CCC)Cc1nnsc1Cl,10.3%
20,CCC(NCc1ccccn1)c1ccccc1OCC(=O)NC (configuration not stated),11.3%
21,CCN(CC)S(=O)(=O)CCNc1ncnc2cc(F)c(F)cc12,25.9%

row,SMILES,cytotoxicity at 10 µM
1,COc1c(CNCCC(=O)Nc2cccc(C)n2)c(C)nn1C,12.6%
2,CC(C)c1nc(C2CCCN2CCc2ccccn2)no1 (configuration not stated),3.38%
3,Cc1cc(S(=O)(=O)N2CCCc3cc(F)cc(F)c32)sc1C(=O)O,21.8%
4,O=C(c1ccc[nH]1)N1CCn2cc(Cn3cncn3)nc2C1,-2.65%
5,CN1CCN(CC2CC2)C(=O)c2cnc(N3CCCC3)nc21,5.08%
6,NC(=O)c1nc(CN2CCOC(C(F)(F)F)C2)no1 (configuration not stated),-3.39%
7,CC(NC(=O)CCCn1cnc2ccccc2c1=O)c1ncn[nH]1 (configuration not stated),-4.31%
8,Cc1nnsc1CNC(=O)CSCc1ccccc1Cl,-2.85%
9,O=C(NCCCNc1cccnc1)c1ccc2nccn2c1,-42.4%
10,Cc1ccc(NC(=O)[C@H]2C[C@H](C(=O)O)CN(CC(C)C)C2)cn1,9.9%
11,Cn1nc(C(C)(C)C)cc1NC(=O)Cn1ccnc1,1.5%
12,Cc1n[nH]c(C)c1CN(C)C(C(=O)O)c1ccc2c(c1)OCO2 (configuration not stated),6.86%
13,Cc1cc(N2Cc3cnc(CC(C)C)nc3C2)nc(N)n1,-5.64%
14,Cc1csc(CCNC(=O)C2CCCN(C3CCOCC3)C2)n1 (configuration not stated),3.01%
15,CCc1cnc(N2CCOC(CCOC)C2)nc1 (configuration not stated),-3.88%
16,CCc1ncc(C(=O)N2CCC(O)(CN3CCOCC3)C(C)(C)C2)cn1 (configuration not stated),-4.6%
17,COCc1nc(CN2CCN(c3ccc(OC)cc3)C(=O)C2C)no1 (configuration not stated),3.35%
18,COCCCN(C)[C@@H]1c2ccccc2C2(CCNCC2)[C@H]1O,1.73%
19,Cc1ccc(CN2CCN(c3ccc(F)cn3)CC2=O)cc1C,-4.4%
20,Cc1nn(C)c2ncnc(N3CCCC(C)(O)C3)c12 (configuration not stated),0.541%
21,CC(C)N(Cc1nccn1C)C(=O)c1cc(Cl)c[nH]c1=O,-0.723%

row,SMILES,cytotoxicity at 10 µM
1,Cc1cc(C)n(CC2CCCN2C(=O)c2cccc3c2OCCO3)n1 (configuration not stated),-11.8%
2,COc1c(CNC2CCc3ccccc32)c(C(C)C)nn1C (configuration not stated),0.441%
3,COc1c(CNCCNC(=O)c2ccc(C)c(F)c2)c(C)nn1C,-3.33%
4,CCOC1CCCN(C(=O)c2nn(-c3ccccc3F)cc2O)C1 (configuration not stated),-4.62%
5,CC(C)n1ncc2cc(NC(=O)N3CCSCC3)cnc21,-5.07%
6,Cc1nnc2n1CCN(C(C(=O)N1CCCCC1)c1ccccc1)C2 (configuration not stated),-5.83%
7,Cc1ccsc1CNC(=O)N1CCC(Cc2cnn(C)c2)C1 (configuration not stated),-6.6%
8,CCNc1cc2c(nn1)CCN(C(=O)C1CCc3ccccc31)C2 (configuration not stated),0.169%
9,COc1ccccc1C(C)NC(=O)N1CCC(n2cncn2)CC1 (configuration not stated),2.85%
10,CCOc1ccc(C(=O)N2CCCS2(=O)=O)cc1OC,-7.42%
11,CN(C)CC1CN(Cc2coc(-c3cccc(F)c3)n2)CCO1 (configuration not stated),-17.2%
12,Cc1noc(C)c1CN(C)C(=O)c1ccc(NC2CC2)nc1,-4.94%
13,Cn1nccc1C1CCN(Cc2csc(-c3ncccn3)n2)CC1,-1.91%
14,CC(C)CN1CCN(C(=O)NCc2cccnc2-n2cccn2)CC1,7.29%
15,CCn1ccnc1CN1CCN(c2cc(C)nc(C3CCCN3)c2)CC1 (configuration not stated),2.19%
16,COc1ccc(C2(NCc3c(C)nc4c(C)cccn34)CCCC2)cc1,3.79%
17,O=C(c1cnccn1)N1CCN2C[C@H](OCc3ccccc3)C[C@H]2C1,1.44%
18,CCN1CC[C@@]2(C(=O)N(C)C)CCN(C(=O)Cc3ccccc3)CC[C@@H]12,4.65%
19,CN(C)CCCC(=O)N1C[C@@H]2CC[C@H]1CN(Cc1ccccc1)C2,-5.39%
